Screening data: PubChem, several laboratories
SR-BI HDL uptake: inhibitors of SR-BI mediated HDL lipid uptake, primary screen, ldlA[mSR-BI] cells, fluorescence, single point; inhibition, % at 12.5 µM; AID 488896, 2010; Scavenger receptor class B member 1 (Mus musculus), Q61009; ldlA[mSR-BI] CHO cells, DiI-HDL uptake fluorescence, 3 h; 320,000 compounds, 0.96% hits;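 active = mean replicate inhibition of at least 70% and a set share of replicates each scoring 70 or more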;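 also: 0% = median of neutral control wells and 100% = median of positive control wells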
GRK2 inh: compounds blocking aptamer binding on GRK2 – biochemical, human GRK2, bead flow cytometry, HTS, primary screen. Beta-adrenergic receptor kinase 1 (Homo sapiens), P25098. FAM-aptamer displacement from GRK2. inhibition of aptamer binding, % at 10 µM. 330,000 compounds, 0.59% hits. AID 488847, 2010;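 active = inhibition of aptamer binding above 40%, roughly 3 SD of noise, on plates passing a quality check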;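 also: median bead fluorescence of bound FAM aptamer so fluorescent compounds give negative values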
SR-BI uptake up: activators of SR-BI mediated DiI-HDL uptake, primary screen, ldlA[mSR-BI] CHO cells, DiI fluorescence | activation, % at 12.5 µM | 320,000 compounds, 0.096% hits | AID 504775, 2011 | 3 h; 100 = double the neutral-control signal;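 active = mean replicate activation of at least 60% and every replicate at or above 60%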;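 also: 0% = median plate neutral-control signal and 100% = twice that signal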
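system = CHO ldlA[mSR-BI] cells, LDL receptor-null, SR-BI overexpressing | medium = Ham's F12 with 0.5% BSA, HEPES 25 mM, pH 7.4 | probe or stimulus = DiI-HDL 10 µg/mL | compound dosing = single-point compound dose | incubation = compound exposure 3 h, 37 °C | technique = DiI fluorescence, bottom read | read-out = cell-associated DiI fluorescence as measure of HDL uptake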
Rin1 Abl inh: inhibitors of Rin1-Abl protein binding, primary screen, biochemical, TR-FRET; Tyrosine-protein kinase ABL1 (Homo sapiens) + Ras and Rab interactor 1 (Homo sapiens), …; inhibition, % at 7.35 µM; 360,000 compounds, 0.4% hits; AID 588664, 2011; in the data active = inhibition above about 5%, passing the limit was not always enough
* = called active by the depositor; / = no result shown. This is a sample that favours compounds with a hit; in the whole collection about 1.9% have one here.

SMILES	SR-BI HDL uptake	GRK2 inh	SR-BI uptake up	Rin1 Abl inh
Cc1cccc(/C=N/NC(=O)c2ccc3c(c2)OCCO3)c1O	111*	1	-111	-3
Cc1cc(/C=N/NC(=O)c2cccc(F)c2)c(C)n1-c1ccccc1	73*	0	-73	2
O=C(/C(Br)=C/Nc1cc(Cl)ccc1Cl)C(F)(F)F	-1	86*	1	0
COc1cccc(-c2cc3nc(C)c(C)c(N4CCN(C(=O)c5ccoc5)CC4)n3n2)c1	/	/	/	1
Cc1ccc2[nH]c(C(=O)N/N=C/c3ccccc3O)c(C)c2c1	132*	0	-132	-2
O=C(CN1CCCCC1)NCC(=O)Nc1ccc(F)c(F)c1F	9	0	-9	0
OCCNc1ncnc2c1sc1nc(N3CCOCC3)c3c(c12)CCC3	12	0	-12	4
COc1cc(/C=C/c2ccc3cccc(O)c3n2)cc(Br)c1OC	82*	0	-82	0
CCOC(=O)c1c(C)[nH]c(C)c1C(=O)COC(=O)c1cccs1	2	22	-2	2
Cc1ccc(-n2c(SCC(=O)N(C)C3CCS(=O)(=O)C3)nc3ccccc3c2=O)c(C)c1 (centres undefined)	-17	2	17	2
C=CCNc1nc(Nc2ccc([N+](=O)[O-])cc2)nc(N2CCCC2)n1	76*	0	-76	3
O=C(N/N=C\c1c(O)ccc2ccccc12)c1cncc(Br)c1	143*	5	-143	0
CNC(=O)c1ccc(CN(C)C(=O)c2cccc(S(=O)(=O)N3CCc4ccccc4C3)c2)cc1	/	/	/	3
Cc1ccc(NC2=Nc3ccccc3N3C2=Nc2c(c(C)nn2-c2ccccc2)C3c2ccc(O)c(O)c2)cc1 (centres undefined)	119*	/	-119	2
COc1cccc(NC(=O)c2ccc[n+](C)c2)c1	-6	1	6	-1
O=C(C1CCN(c2nnc(-n3cccc3)s2)CC1)N1CCN(Cc2ccc3c(c2)OCO3)CC1	-8	0	8	-3
Cc1ccc(OCC(=O)NCCC2=CCCCC2)cc1	-2	0	2	-6
CC(C)(C)N1C(=O)Cc2c1nc(N)c1c(N)nc(N3CCCCC3CO)c(C#N)c21 (centres undefined)	30	5	-30	20*
CCOCCCNC(=S)N1CCN(c2nc(-c3ccc(F)cc3)cs2)CC1	55	3	-55	1
Cc1ccccc1NC(=O)Cc1nc(COC(=O)c2cc([N+](=O)[O-])ccc2N)cs1	10	55*	-10	-1
C/C(=N/Nc1ccc(C(=O)c2c(C)cc3ccccn23)cc1[N+](=O)[O-])c1ccc(O)cc1	101*	/	-101	3
CC(C)n1ncc2c(C(=O)Nc3cccc(S(=O)(=O)N(C)C)c3)cc(C3CC3)nc21	76*	2	-76	2
CCc1nc2ccc(C(=O)NCCCN3CCCC3=O)cn2c1N(C=O)CC	/	/	/	-4
CCSc1nc2cc(OC)c(OC)cc2c(=O)n1CCc1ccccc1	71*	5	-71	2
CSc1ccccc1NC(=O)COC(=O)/C=C/c1ccco1	4	41*	-4	4
SMILES	SR-BI HDL uptake	GRK2 inh	SR-BI uptake up	Rin1 Abl inh
COc1ccc(C(=O)NCC(=O)N/N=C/C(C)=C/c2ccco2)cc1OC	85*	1	-85	-4
CCc1nc2c(OCc3cccc(Cl)c3)cccn2c1N(C)C(=O)C1CC1	/	/	/	0
CC(=O)c1c(C)[nH]c(C(=O)N2c3ccccc3CC2C)c1C (centres undefined)	72*	2	-72	1
CON/C=C(\C=Nc1ccc(Cl)cc1)c1ncc(C(F)(F)F)cc1Cl	73*	0	-73	-1
Cc1cccc(CCNC(=O)Cc2ccc(NC3=NC4CS(=O)(=O)CC4S3)cc2)c1 (centres undefined)	-21	0	21	6
CC(C)CN1CCN(CCCOC(=O)Nc2cccc3ccccc23)CC1C (centres undefined)	1	/	-1	2
COc1ccc(N2CCN(c3cc(C(=O)Nc4cc(OC)c(OC)c(OC)c4)ncn3)CC2)cc1OC	/	/	/	-5
CC(C)NC(=O)C1Cc2c(-c3ccccc3Oc3ccccc3)ccnc2O1 (centres undefined)	/	/	/	2
O=C(CCCCC(=O)NCCCc1ccccc1)NCCCc1ccccc1	-2	0	2	2
Cc1ccccc1S(=O)(=O)NC(=O)C1(C)CCN1C(=O)CCc1ccc(Cl)cc1Cl (centres undefined)	/	/	/	2
